Each structure is given as a SMILES string.

Drawing on ChEMBL document CHEMBL1221252, “Novel 1H-pyrrolo[2,3-c]pyridines as acid pump antagonists (APAs)” (Bioorg Med Chem Lett, 2010), this text covers IC50 and inhibition for 19 compounds.

Experiment [1] in a line: Inhibition of pig gastric H(+)/K(+) ATPase. The format is tissue-based, Sus scrofa, Stomach. In outline: (§1)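 Ion-leaky gastric membrane vesicles enriched in H+/K+-ATPase, prepared from pig stomach. Lyophilized vesicles in 5 mM PIPES/Tris pH 6.1 preincubated 5 min with compound, then buffer with or without K+ added. ATP substrate added, 30 min at 37 °C. Stopped with colorimetric reagent; Pi read at 620 nm. Activity taken as K+-stimulated Pi production (with minus without K+); IC50 from % inhibition by Litchfield–Wilcoxon.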

The species entered for experiment [2] is Sus scrofa. Briefly: Inhibition of pig gastric H(+)/K(+) ATPase at 4 uM. Type of experiment: tissue-based. The following applies: Stomach. In outline:
as §1

Experiment [3] is filed under the species Sus scrofa. Briefly: Inhibition of pig gastric H(+)/K(+) ATPase at 1 uM. The format is tissue-based. The following applies: Stomach. Put shortly: as §1

As a reminder, the IC50 is the concentration needed to halve the response being measured. Low readings indicate higher potency, high ones lower potency. In experiment [1], `Cc1c(C)n(CC(C)C)c2c(OCc3ccc(F)cc3)nccc12` showed an IC50 of 196 nM.

As to `Cc1c(C)n(CC2CC2)c2c(OCc3ccc(F)cc3)nccc12`, in experiment [1], the IC50 came to 181 nM.

Turning to `Cc1c(C)n(Cc2ccccc2)c2c(OCc3ccc(Cl)cc3)nccc12`, the IC50 in experiment [1] was 187 nM.

Broadly, the inhibition is how much of the control response was suppressed. Read a high inhibition as a strong effect. With `Cc1[nH]c2c(OCc3ccccc3F)nccc2c1C`, the inhibition in the experiment listed under Sus scrofa [2] came out at 32.1%.

Take `Cc1[nH]c2c(OCc3ccccc3)nccc2c1C`: the inhibition in the experiment listed under Sus scrofa [2] was 50.9%.

Compound `Cc1c(C)n(Cc2ccccc2)c2c(OCc3ccc(F)cc3)nc(C(=O)N(C)C)cc12` gave an IC50 in experiment [1] of 28 nM.

`C=CCn1c(C)c(C)c2cc(C(=O)Nc3ccncc3)nc(OCc3ccc(F)cc3)c21`: the IC50 in experiment [1] turned out to be 735 nM.

In experiment [1], `Cc1c(C)n(Cc2ccccc2)c2c(OCc3ccc(F)cc3)nc(C(=O)NC3CC3)cc12` came in with an IC50 of 738 nM.

Compound `Cc1c(C)n(Cc2ccccc2)c2c(OCc3ccc(F)cc3)nc(C(N)=O)cc12` displayed an inhibition in the experiment filed under Sus scrofa [2] of 16.1%.

`Cc1c(C)n(Cc2ccccc2)c2c(OCc3ccc(F)cc3)nc(C(=O)N3CCOCC3)cc12` gave an IC50 in experiment [1] of 29 nM.

Regarding `CNC(=O)c1cc2c(C)c(C)n(Cc3ccccc3)c2c(OCc2ccc(F)cc2)n1`, the inhibition in the experiment listed under Sus scrofa [3] amounted to 39.4%.

In turn, `Cc1c(C)n(CC(C)C)c2c(OCc3ccc(Cl)cc3)nccc12` came in with an IC50 in experiment [1] of 205 nM.

`C=CCn1c(C)c(C)c2cc(C(N)=O)nc(OCc3ccc(F)cc3)c21` came in with an inhibition in the experiment listed under Sus scrofa [2] of 80.3%.

On to `C=CCn1c(C)c(C)c2cc(C(=O)NC3CC3)nc(OCc3ccc(F)cc3)c21`, for which the IC50 in experiment [1] was determined as 408 nM.

The compound `Cc1[nH]c2c(OCc3ccc(F)cc3)nccc2c1C` gave an inhibition in the experiment listed under Sus scrofa [2] of 60.3%.

`Cc1c(C)n(CC2OCCO2)c2c(OCc3ccc(F)cc3)nccc12`: in experiment [1], it took 173 nM to reach half-maximal inhibition (IC50).

The compound `C=CCn1c(C)c(C)c2ccnc(OCc3ccc(F)cc3)c21` registered an IC50 in experiment [1] of 125 nM.

As to `C=CCn1c(C)c(C)c2cc(C(=O)NC)nc(OCc3ccc(F)cc3)c21`, in the experiment listed under Sus scrofa [2], the inhibition came to 78.4%.

In the case of `CCCn1c(C)c(C)c2ccnc(OCc3ccc(F)cc3)c21`, the IC50 in experiment [1] is 302 nM.
